# Assay outcomes from PubChem BioAssay.
# Hits are enriched below; roughly 1.5% of the tested compounds scored in any of these assays.
# Platelet DG rel: inhibitors of platelet dense granule secretion, primary screen, cell-based, MLPCN, human platelets; human platelet-rich plasma, SFLLRN dense granule ATP release, luminescence; inhibition, %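 (compounds screened at 7.5 µM in platelet-rich plasma)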; actives 0.22% (n = 300,000);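 active = mean replicate score, as percent of positive control, at or above 50; inconclusive = mean below 50 but at least one replicate at or above 50; inactive = mean and every replicate below 50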
# STAT1 inh: STAT1 signaling inhibitors, primary screen, cell-based, HTS, luciferase reporter | NIH 3T3 STAT1-luciferase reporter, IFN-gamma, luminescence | actives 0.35% (n = 200,000) | AID 920, 2007 | inhibition, % at 5.5 µM;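 active = inhibition above a set limit, the mean inhibition across all tested compounds plus 3 SD, cut at about 34% in these data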;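 also: 0% = IFN-gamma with DMSO and 100% = IFN-gamma with 300 µM nifuroxazide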
# PPC-1+TRAIL kill: compounds killing PPC-1 cancer cells with TRAIL present, primary screen, TRAIL potentiator project, ATPLite luminescence, uHTS; PPC-1 cells + TRAIL, ATPLite viability luminescence; cell killing (% activity), % at 4 µM or 5 µM; actives 0.41% (n = 220,000); AID 1443, 2008;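 active = cell killing above 50% in the first pass at 4 µM, then a duplicate retest at 5 µM averaging 50% or more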;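 also: plate controls were cells with TRAIL plus DMSO for no effect and medium-only wells lacking cells for full effect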
# Lipid droplet: inhibitors of hepatocyte lipid droplet formation, primary screen, imaging, high-throughput imaging, BODIPY stain; inhibition, % at 6.5 µM; actives 0.4% (n = 240,000); AID 1656, 2009; AML12 mouse hepatocytes, oleate lipid droplets;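 active = lipid droplet intensity inhibited by at least 50%, with more than 500 cells counted; inconclusive = wells with under 300 cells, treated as cytotoxic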
#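 Material: mouse AML12 hepatocyte cell line, fixed after treatment; Timing: compound with oleate, overnight; Technique: high-content imaging of BODIPY-stained droplets and DAPI nuclei; Probe or stimulus: oleate, 100 µM final; Dosing: compound at 6.5 µM only.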
# TAG inh: inhibitors of triacylglycerol accumulation, primary screen, cell-based, uHTS, fluorescence, H9c2 | actives 0.66% (n = 230,000) | inhibition, % at 12.5 µM | H9c2 cells, Nile Red lipid (TAG) fluorescence; cells loaded with 200 µM oleic acid;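 active = pattern-corrected inhibition of lipid staining of at least 50% with the nuclear-stain viability signal not falling by more than 50%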;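 also: 0% = DMSO wells and 100% = triacsin C control wells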
# STAT3 inh: IL-6 driven STAT3 reporter inhibitors, primary screen, U3A cells, luciferase, luminescence, MLSCN library; IL-6 STAT3-luciferase reporter; host cell line lacks STAT1; inhibition, % at 5.5 µM; actives 0.89% (n = 190,000); AID 862, 2007;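 active = inhibition above the mean inhibition across all screened compounds plus 3 SD, cut at about 44% in these data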;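 also: 0% = DMSO only wells and 100% = 100 µM nifuroxazide control wells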
# TAG conf: triacylglycerol accumulation inhibitors, retest, confirmation, cell-based, single concentration, Nile Red fluorescence, H9c2; shares compounds with TAG inh; H9c2 lipid accumulation; cells loaded with 200 µM oleic acid; inhibition, % at 12.5 µM; actives 71% (n = 990); AID 651629, 2012;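 active = mean inhibition across replicates of 40% or more; inactive = mean inhibition below 40%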;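 also: plate controls were DMSO only wells for no effect and Triacsin C treated wells for full effect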
# Starred values were filed as active, the others as inactive; ? = inconclusive; · = no result given.
SMILES,Platelet DG rel,STAT1 inh,PPC-1+TRAIL kill,Lipid droplet,TAG inh,STAT3 inh,TAG conf
CCc1nc2ccc(C(=O)NCc3ccc4c(c3)OCO4)cn2c1N(C)Cc1ccc(OC)cc1,·,·,·,·,3,·,·
C[C@@H]1CN([C@H](C)CO)C(=O)c2cccc(NC(=O)Nc3ccc(C(F)(F)F)cc3)c2O[C@H]1CN(C)S(=O)(=O)c1cccs1,·,·,·,·,71*,·,63*
Cc1cccc(N2CCN(C(=O)CCCn3c(=S)[nH]c4cc5c(cc4c3=O)OCO5)CC2)c1C,5,-2,20,·,54*,26,38
O=c1cc(-c2ccccc2)[nH]c2ccccc12,2,-9,7,·,66*,-22,49*
Cc1cc(=O)oc(C)c1C(=O)NCCC(C)C,-10,0,1,2,·,5,·
CC(=O)Oc1ccc(S(=O)(=O)c2ccc(OC(C)=O)cc2)cc1,·,-3,-8,2,65*,-2,2
CC(/C=N/NC(=O)c1n[nH]c2c1CCC2)=C\c1ccccc1,2,-24,20,?,72*,-32,36
OCCCn1c(C2CCCN2c2nc(-c3ccc(F)cc3)cs2)nc2cc(Cl)c(N3CCCCC3)cc21 (stereo unspecified),0,·,·,·,49,·,·
CCN(CC)C(=O)c1ccc(Cc2cn(C)c3ccccc23)nc1,·,·,·,·,3,·,·
CC(C)(C)OC(=O)N1CCN(c2ccc(NC(=O)Cn3nnc(-c4ccccc4)n3)cc2)CC1,-32,0,-1,84*,62*,6,18
S=C1SCCCN1Cc1ccc(Cl)cc1,·,·,·,·,-1,·,·
COc1cccc(/C=C/C(=C2\C(=O)N(c3ccccc3)N=C2C)c2ccc(Br)cc2)c1OC,·,0,·,·,79*,4,97*
COc1cccc(-c2c(-c3cc(OC)cc(OC)c3)n(C)c3ccc(-c4ccc5cc[nH]c5c4)cc23)c1,·,·,·,·,-42,·,·
c1ccc(COc2ncnc3c2ncn3CCCNC2CCN(Cc3ccccc3)CC2)cc1,·,·,·,·,63*,·,35
COc1ccc(-c2cc(C(F)F)n3ncc(C(=O)Nc4cccc(S(=O)(=O)N5CCOCC5)c4)c3n2)cc1,-8,-8,39,-3,58*,13,50*
Cc1cc(C(=O)Cn2cc(C(F)(F)F)ccc2=O)c(C)n1-c1ccccc1,0,-2,17,-20,·,7,·
COc1ccc(S(=O)(=O)Nc2c(C)n(C)n(-c3ccccc3)c2=O)cc1Br,5,·,·,·,·,·,·
CCC(=O)N1N=C(c2cccs2)CC1c1ccc(OC)cc1 (stereo unspecified),-4,·,·,-2,·,·,·
CC(=O)N(C(C)=O)c1ccc(Oc2ccc(Oc3ccc(N(C(C)=O)C(C)=O)cc3)cc2)cc1,·,·,·,·,4,·,·
CCCCn1c(CN(C)Cc2ccccc2)nc2c1c(=O)n(C)c(=O)n2C,-1,23,11,-3,·,32,·
CCN(C(=O)COC(=O)c1ccc([N+](=O)[O-])o1)c1cccc2ccccc12,·,·,·,·,69*,·,88*
CN(C(=O)c1ccc(NC(=O)C2CCCN(C(=O)OC(C)(C)C)C2)cc1)C1CCCC1 (stereo unspecified),·,·,·,·,16,·,·
CC(CC(=O)Nc1ccc2c(c1)c(=O)n(C)n2-c1ccc2ccccc2c1)C(F)(F)F (stereo unspecified),·,·,·,·,55*,·,44*
COc1cccc(C(=O)Cn2c(NCCO)nc3ccccc32)c1,-4,6,11,-3,·,6,·
Nc1nc(F)nc2c1ncn2[C@@H]1O[C@H](CO)[C@@H](O)[C@@H]1O,2,9,16,7,-5,1,·
